The RNAGym collection of RNA variant scans (doi:10.1038/s41586-018-0170-7)

B1: tRNA (parent)
chain: GUUCCGUUGGCGUAAUGGUAACGCGUCUCCCUCCUAAGGAGAAGACUGCGGGUUCGAGUCCCGUACGGAACG

Variants of: B1
Experiment: yeast fitness, log relative to wild type (ln ratio); higher = fitter; tRNA-Arg(CCU), competitive growth, 37 C, 1 M NaCl
Outline: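 BY4742 cells without the chromosomal tRNA-Arg(CCU) gene carried a combinatorial variant library on a HIS3 centromeric plasmid, from two independent transformations. After 4 generations in SC-HIS at 30 °C, pools spent ~6.5 generations (~26.5 h) in SC-HIS 1M NaCl at 37 °C, giving three outputs per input, and 125 bp paired-end Illumina reads counted the variants. Fitness is the natural log of each genotype's generations over the wild type's, with generations taken as OD-scaled log2 output/input frequency weighted by inverse variance across replicates.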

Variant	yeast fitness (ln)
A43C A69G A70U C71U	-0.337
C66U	-0.017
C66A	-0.00943
A43C C66U A69G	-0.174
A43C C46U C66U A70U C71U	-0.211
A43C A69G A70G C71U	-0.0742
C27U C46U C66A A69G A70G C71U	-0.156
C46U C66A A69G C71U	-0.0675
C46U C66U	-0.000909
C46U C66A	-0.0399
C66U A69G A70G C71U	-0.106
C66U C71U	-0.173
A43C C66A A69G A70G	-0.154
A43C C66A A69G A70U	-0.153
A43C C46U C71U	-0.00724
C27U C46U C66A A69G A70U C71U	-0.396
C46U C71U	-0.00784
A43C C66U A69G A70U C71U	-0.365
A43C C46U C66U C71U	-0.115
C46U C66U A70U C71U	-0.148
C66A A69G C71U	-0.108
C66A A69G A70G	-0.0347
C66A A69G A70U	-0.0115
A43C C46U A70G C71U	-0.168

Variant	yeast fitness (ln)
C27U C66U A69G A70G	-0.19
C27U C66U A69G A70U	-0.143
A43C C46U A69G	0.00452
C46U A70G C71U	-0.0663
C27U C46U C66A A70G C71U	-0.129
A43C C46U C66U A69G A70G C71U	-0.158
C27U C46U C66A A69G A70U	-0.104
C27U C46U C66A A69G A70G	-0.124
A43C C46U A70U	-0.00645
A43C C46U A70G	-0.00498
A43C C71U	-0.038
A69G A70U C71U	-0.162
C27U C66U A69G A70U C71U	-0.369
A43C A69G	-0.0224
C46U C66U A69G	-0.104
A43C C66U C71U	-0.206
C66U A69G	-0.168
C46U A70U	0.00508
C46U A70G	-0.00475
A43C C46U C66A A70U	-0.0196
A43C C46U C66A A70G	0.00409
A43C C66A A70U C71U	-0.268
C46U A69G C71U	-0.00543
A69G A70G	-0.0138

Variant	yeast fitness (ln)
A69G A70U	-0.0431
A43C A69G A70G	-0.0594
A43C A69G A70U	-0.0328
C27U C66A A69G A70G	-0.25
C27U C66A A69G A70U	-0.15
A43C C66U A69G A70G C71U	-0.22
C27U C46U C66U A69G A70U C71U	-0.485
A43C C46U C66A A69G C71U	-0.26
A43C C46U C66U A70G C71U	-0.149
C46U C66A C71U	-0.0724
A43C C66A A69G A70U C71U	-0.398
C66A A70U	-0.00405
C66A A70G	-0.0114
A43C A70G	-0.022
A43C A70U	-0.0384
A43C A70G C71U	-0.164
C27U C46U C66A A69G C71U	-0.262
A69G	-0.00462
C27U C66A C71U	-0.117
C66U A70G C71U	-0.0554
A70U C71U	-0.0899
C66U A70U C71U	-0.135
C27U C66A	-0.0595
C27U C66U	-0.134

Variant	yeast fitness (ln)
C66A A70G C71U	-0.0666
C46U C66U A69G A70U C71U	-0.332
A43C C46U C66U A69G	-0.172
C27U C46U C71U	-0.028
A43C C66U A70G C71U	-0.156
C27U C66U A70U	-0.0893
C27U C66U A70G	-0.116
A43C A70U C71U	-0.0836
A43C C46U C66A A69G A70G C71U	-0.103
A70G	-0.00424
A70U	0.00232
C27U C46U C66U A69G C71U	-0.286
A43C C46U A69G A70G	-0.0166
A43C C46U A69G A70U	-0.133
C27U C46U A70U	-0.0227
C66A A70U C71U	-0.0544
A43C	0.000879
A43C C66U A69G A70U	-0.224
A43C C66U A69G A70G	-0.166
A43C C46U C66A A70G C71U	-0.0713
C46U C66A A70G C71U	-0.0671
C66U A69G A70U C71U	-0.339
C66U A69G A70U	-0.0858
C66U A69G A70G	-0.0718

Variant	yeast fitness (ln)
C66U A69G C71U	-0.166
C27U C66A A69G A70U C71U	-0.356
C46U A70U C71U	-0.129
A43C C46U C66U	-0.0822
A43C C46U C66A	-0.0152
A69G A70G C71U	-0.222
C27U C66U A70G C71U	-0.183
C27U C66A A70G C71U	-0.194
C27U C66U C71U	-0.173
C46U C66U A69G C71U	-0.396
A43C C46U C66U A69G A70G	-0.117
A43C C46U C66U A69G A70U	-0.121
A69G C71U	-0.0165
C46U C66A A69G A70G C71U	-0.0571
C46U C66U A70U	-0.103
C46U C66U A70G	-0.0429
A43C C66A A69G A70G C71U	-0.159
C46U C66U A69G A70G C71U	-0.084
C27U C46U C66A C71U	-0.0951
C46U A69G A70G C71U	-0.237
C27U C46U C66A	-0.0465
C27U C46U C66U	-0.0577
A43C C46U C66U A69G A70U C71U	-0.356
C46U A69G	-0.00396

Variant	yeast fitness (ln)
A43C C46U C66A A69G A70G	-0.0183
A43C C46U C66A A69G A70U	-0.0398
C66A A69G A70U C71U	-0.32
C46U C66A A70U C71U	-0.022
C27U C66U A69G A70G C71U	-0.262
C27U C46U C66U A69G	-0.521
A43C C46U C66U A69G C71U	-0.273
C66A A69G	-0.0295
A43C C66A C71U	-0.117
A43C C46U C66A A69G A70U C71U	-0.341
C27U C46U C66U A70U	-0.0808
C27U C46U C66U A70G	-0.315
C27U C66A A70U C71U	-0.182
A43C C66U	-0.178
A43C C66A	-0.0164
A43C C46U A69G A70U C71U	-0.273
C46U C66A A69G A70U	-0.0373
C46U C66A A69G A70G	-0.0653
C66U A70U	-0.0848
C66U A70G	-0.0949
C27U C46U A70U C71U	-0.205
C27U C66A A70G	-0.0873
C27U C66A A70U	-0.0748
C27U C66A A69G A70G C71U	-0.191

Variant	yeast fitness (ln)
A43C C66A A70G	-0.0269
A43C C66A A70U	-0.0764
A43C C46U A70U C71U	-0.131
C27U C46U C66U A69G A70G	-0.197
C27U C46U C66U A69G A70U	-0.104
A70G C71U	-0.0739
A43C C46U C66A A70U C71U	-0.128
C27U C66U A70U C71U	-0.276
C27U C46U C66A A70U C71U	-0.13
C46U C66A A69G A70U C71U	-0.282
C66A C71U	-0.0269
C46U A69G A70U C71U	-0.138
C46U C66U C71U	-0.0591
A43C A69G C71U	-0.138
C27U C46U C66A A70U	-0.0577
C27U C46U C66A A70G	-0.0605
A43C C46U C66U A70U	-0.0743
A43C C46U C66U A70G	-0.0608
A43C C66U A69G C71U	-0.436
C27U C66A A69G C71U	-0.184
A43C C66U A70U C71U	-0.358
A43C C46U A69G A70G C71U	-0.0835
A43C C66A A69G C71U	-0.226
C27U C66U A69G C71U	-0.313

Variant	yeast fitness (ln)
C46U C66U A70G C71U	-0.0752
C46U	0.0114
A43C C46U A69G C71U	-0.0511
C46U C66A A70U	0.00705
C46U C66A A70G	-0.0456
C27U C46U C66U A70G C71U	-0.126
A43C C46U	0.00767
C27U C46U C66U C71U	-0.376
C27U C71U	-0.0403
C27U C46U C66U A69G A70G C71U	-0.166
C46U A69G A70U	-0.0401
C46U A69G A70G	-0.0172
A43C C66A A70G C71U	-0.105
C71U	-0.00399
C46U C66U A69G A70G	-0.216
C46U C66U A69G A70U	-0.0707
C66A A69G A70G C71U	-0.0757
A43C C66U A70G	-0.0981
A43C C66U A70U	-0.105
A43C C46U C66A C71U	-0.0684
C27U C46U C66U A70U C71U	-0.197
C27U C66U A69G	-0.241
